Here are results for 14 compounds from ChEMBL document CHEMBL5131507, “Identification of histone deacetylase 10 (HDAC10) inhibitors that modulate autophagy in transformed cells” (Eur J Med Chem, 2022).

Data set [1] addresses T1, Histone deacetylase 1 (Homo sapiens, UniProt Q13547). The experiment in a line: Inhibition of recombinant human HDAC1 using ZMAL (Z-(Ac)Lys-AMC as substrate incubated for 20 mins at 1 uM and measured by homogenous fluorescence assay relative to control.
For data set [2], the system named is HEK293. As to the kind of experiment: Cytotoxicity against human HEK293 cells assessed as cell viability at 50 uM measured after 24 hrs by Alamar Blue assay. The data set is classed as toxicity, cell-based. The conditions noted are these: hek293, 24 h. In general terms: The colour change of resazurin is a common sign of viable cells or microbes.
Data set [3] has as its target T1, Histone deacetylase 1. The experiment in a line: Inhibition of recombinant human HDAC1 using ZMAL (Z-(Ac)Lys-AMC as substrate incubated for 20 mins at 10 uM and measured by homogenous fluorescence assay relative to control.
The target of data set [4] is T2, Protein deacetylase HDAC6 (Homo sapiens) (UniProt Q9UBN7).
T2 sequence (whole entry): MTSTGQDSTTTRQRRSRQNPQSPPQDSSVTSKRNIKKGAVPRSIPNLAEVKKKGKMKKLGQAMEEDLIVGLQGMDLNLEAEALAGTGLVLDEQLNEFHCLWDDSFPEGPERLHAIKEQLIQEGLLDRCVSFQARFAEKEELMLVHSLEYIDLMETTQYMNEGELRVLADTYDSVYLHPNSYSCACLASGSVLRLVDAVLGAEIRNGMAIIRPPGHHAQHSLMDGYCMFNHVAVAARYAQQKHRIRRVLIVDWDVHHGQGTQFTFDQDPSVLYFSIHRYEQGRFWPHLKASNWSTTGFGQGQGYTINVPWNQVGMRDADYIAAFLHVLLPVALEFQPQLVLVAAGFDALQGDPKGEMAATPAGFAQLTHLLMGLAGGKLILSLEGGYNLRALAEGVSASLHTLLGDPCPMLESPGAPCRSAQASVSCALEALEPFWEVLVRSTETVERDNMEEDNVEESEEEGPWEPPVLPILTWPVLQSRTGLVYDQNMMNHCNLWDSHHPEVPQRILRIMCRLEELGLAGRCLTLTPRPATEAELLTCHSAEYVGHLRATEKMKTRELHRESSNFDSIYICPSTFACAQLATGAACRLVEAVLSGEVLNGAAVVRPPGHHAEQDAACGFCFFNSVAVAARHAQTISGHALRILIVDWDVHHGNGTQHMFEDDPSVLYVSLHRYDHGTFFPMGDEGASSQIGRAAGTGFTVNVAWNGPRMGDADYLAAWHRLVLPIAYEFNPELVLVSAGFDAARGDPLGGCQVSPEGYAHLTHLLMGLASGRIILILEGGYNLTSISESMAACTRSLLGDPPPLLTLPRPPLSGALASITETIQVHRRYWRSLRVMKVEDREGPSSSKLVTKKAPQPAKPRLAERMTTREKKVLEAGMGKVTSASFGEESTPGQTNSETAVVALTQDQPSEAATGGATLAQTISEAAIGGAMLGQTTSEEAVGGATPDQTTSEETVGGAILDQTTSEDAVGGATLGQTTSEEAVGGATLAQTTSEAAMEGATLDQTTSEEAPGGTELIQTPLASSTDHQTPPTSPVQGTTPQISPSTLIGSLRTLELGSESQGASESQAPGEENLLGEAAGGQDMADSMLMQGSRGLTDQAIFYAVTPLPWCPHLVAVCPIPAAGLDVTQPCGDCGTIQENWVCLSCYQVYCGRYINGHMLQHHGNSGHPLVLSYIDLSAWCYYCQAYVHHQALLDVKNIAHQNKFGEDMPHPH
As to the kind of experiment: Inhibition of recombinant human HDAC6 using ZMAL (Z-(Ac)Lys-AMC as substrate incubated for 20 mins at 1 uM and measured by homogenous fluorescence assay relative to control.

In data set [5] the target is T3, Histone deacetylase 8 (Homo sapiens) (UniProt Q9BY41).
T3 sequence (whole entry): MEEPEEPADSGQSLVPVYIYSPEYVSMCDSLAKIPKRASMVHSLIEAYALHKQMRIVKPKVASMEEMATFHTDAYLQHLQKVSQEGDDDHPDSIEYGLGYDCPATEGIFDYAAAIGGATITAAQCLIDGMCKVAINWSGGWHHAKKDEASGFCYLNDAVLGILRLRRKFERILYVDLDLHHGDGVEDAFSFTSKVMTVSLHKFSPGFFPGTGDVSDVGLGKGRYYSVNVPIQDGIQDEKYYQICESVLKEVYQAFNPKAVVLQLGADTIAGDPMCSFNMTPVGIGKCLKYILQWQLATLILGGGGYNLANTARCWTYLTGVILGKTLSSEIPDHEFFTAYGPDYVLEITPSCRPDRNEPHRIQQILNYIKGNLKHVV
The experiment in a line: Inhibition of recombinant human HDAC8 using H2N-Arg- His-Lys(Ac)-Lys(Ac)-AMC as substrate incubated for 90 mins at 1 uM and measured after 20 mins by fluorescence assay relative to control. In a few lines:
(§1)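 Recombinant hHDAC8 run per a commercial fluorometric HDAC8 kit protocol. Substrate H2N-Arg-His-Lys(Ac)-Lys(Ac)-AMC at 50 μM with enzyme and rising inhibitor concentrations, 90 min at 37 °C. Stop solution with inhibitor plus trypsin added, developed 20 min at 37 °C. Read at Ex 355/Em 460 nm.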

For data set [6], the target named is T2, Protein deacetylase HDAC6 (Homo sapiens). As to the kind of experiment: Inhibition of recombinant human HDAC6 using ZMAL (Z-(Ac)Lys-AMC as substrate incubated for 20 mins at 10 uM and measured by homogenous fluorescence assay relative to control.
Data set [7] addresses T4, Polyamine deacetylase HDAC10 (Danio rerio) (UniProt F1QCV2).
T4 sequence (whole entry): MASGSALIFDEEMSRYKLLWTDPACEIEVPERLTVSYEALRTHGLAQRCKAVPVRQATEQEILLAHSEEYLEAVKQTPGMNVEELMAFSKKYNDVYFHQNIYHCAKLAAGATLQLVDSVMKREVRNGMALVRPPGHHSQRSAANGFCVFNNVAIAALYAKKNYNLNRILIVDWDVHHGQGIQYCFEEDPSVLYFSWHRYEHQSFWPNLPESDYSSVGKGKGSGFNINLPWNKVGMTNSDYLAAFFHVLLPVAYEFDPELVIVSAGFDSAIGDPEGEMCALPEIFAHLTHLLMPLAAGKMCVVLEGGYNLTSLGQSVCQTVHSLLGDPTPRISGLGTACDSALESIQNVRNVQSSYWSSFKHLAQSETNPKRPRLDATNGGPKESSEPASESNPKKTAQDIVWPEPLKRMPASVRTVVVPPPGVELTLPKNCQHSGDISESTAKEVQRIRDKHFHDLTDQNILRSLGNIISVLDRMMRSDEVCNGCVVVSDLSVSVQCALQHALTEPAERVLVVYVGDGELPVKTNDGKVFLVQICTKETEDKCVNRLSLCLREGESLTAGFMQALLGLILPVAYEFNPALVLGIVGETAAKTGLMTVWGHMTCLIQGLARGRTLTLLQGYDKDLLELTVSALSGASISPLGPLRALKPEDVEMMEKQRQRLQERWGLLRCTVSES
As to the kind of experiment: Inhibition of zebra fish HDAC10 using Ac-spermidine-AMC as substrate incubated for 25 mins at 10 uM and measured by fluorescence assay relative to control. In a few lines:
(§2)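 Ac-spermidine-AMC at 10.5 μM final in pH 7.9 phosphate buffer (NaCl, EDTA, glycerol, Mesna, Tween 20); inhibitors in DMSO. 25 min at 25 °C, stopped with NDA in borate pH 9.5. Read at Ex 330/Em 390 nm; IC50 by nonlinear regression.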

Data set [8] concerns the target T3, Histone deacetylase 8 (Homo sapiens). As to the kind of experiment: Inhibition of recombinant human HDAC8 using H2N-Arg- His-Lys(Ac)-Lys(Ac)-AMC as substrate incubated for 90 mins at 10 uM and measured after 20 mins by fluorescence assay relative to control. In a few lines: as §1
The target of data set [9] is T5, Protein deacetylase HDAC6 (Homo sapiens, UniProt Q9UBN7).
T5 sequence (Q9UBN7 whole entry): T2 sequence (whole entry)
As to the kind of experiment: Inhibition of recombinant human HDAC6 using ZMAL (Z-(Ac)Lys-AMC as substrate incubated for 20 mins and measured by homogenous fluorescence assay.

Data set [10] has as its target T6, Polyamine deacetylase HDAC10 (Danio rerio, UniProt F1QCV2).
T6 sequence (F1QCV2 whole entry): T4 sequence (whole entry)
The experiment in a line: Inhibition of zebra fish HDAC10 using Ac-spermidine-AMC as substrate incubated for 25 mins and measured by fluorescence assay. The method in brief: as §2

In data set [11] the target is T7, Histone deacetylase 8 (Homo sapiens, UniProt Q9BY41).
T7 sequence (Q9BY41 whole entry): T3 sequence (whole entry)
As to the kind of experiment: Inhibition of recombinant human HDAC8 using H2N-Arg- His-Lys(Ac)-Lys(Ac)-AMC as substrate incubated for 90 mins and measured after 20 mins by fluorescence assay. The method in brief: as §1

Data set [12] addresses T1, Histone deacetylase 1. The experiment in a line: Inhibition of recombinant human HDAC1 using ZMAL (Z-(Ac)Lys-AMC as substrate incubated for 20 mins and measured by homogenous fluorescence assay.
The test system of data set [13] is MV4-11. The experiment in a line: Induction of autophagy in human MV4-11 cells assessed as slight increase in HDAC10 at 2 to 15 uM measured by immunoblotting method. Format: functional, cell-based. The conditions noted are these: dose 2-15 µM. (A western blot detects proteins with antibodies after separation by electrophoresis.)
The target in data set [14] is T2, Protein deacetylase HDAC6 (Homo sapiens). The experiment in a line: Inhibition of HDAC6 in human MV4-11 cells assessed as fold-induction of tubulin acetylation at 15 uM measured by immunoblotting method. The data set is classed as cell-based. In a few lines:
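MV4–11 cells treated 24 h with 2–15 μM test compounds or 0.5 μM marbostat-100 as HDAC6 reference, with solvent control. Whole-cell lysates immunoblotted for acetylated tubulin-α, β-actin as loading control. Blots quantified and expressed as fold change over untreated cells; n = 2.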

Active and inactive are the calls of the source. No cut-off for these calls is given here.

T1 sequence (Q13547 whole entry): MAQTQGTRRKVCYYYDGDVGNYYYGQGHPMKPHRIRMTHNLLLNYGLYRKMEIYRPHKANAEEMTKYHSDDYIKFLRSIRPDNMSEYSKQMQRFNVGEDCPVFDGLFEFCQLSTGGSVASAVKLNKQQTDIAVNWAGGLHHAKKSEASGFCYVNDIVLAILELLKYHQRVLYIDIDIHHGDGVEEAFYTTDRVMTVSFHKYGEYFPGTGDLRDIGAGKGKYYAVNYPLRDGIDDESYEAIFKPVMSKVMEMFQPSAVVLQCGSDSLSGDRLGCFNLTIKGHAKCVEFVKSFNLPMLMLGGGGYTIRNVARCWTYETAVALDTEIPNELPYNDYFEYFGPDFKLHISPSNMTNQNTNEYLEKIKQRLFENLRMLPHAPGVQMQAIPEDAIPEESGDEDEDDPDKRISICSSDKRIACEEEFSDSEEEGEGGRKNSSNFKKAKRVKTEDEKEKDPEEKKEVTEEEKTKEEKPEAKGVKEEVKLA

With `O=C(/C=C/C1CCN(Cc2ccc(-c3ccccc3)cc2)CC1)NO`, the inhibition was found to be 22% in data set [1]; 56% in data set [3]; 29% in data set [4]; 54% in [5]; 72% in [6]; 46% in data set [7]. For the same compound, the inhibition in data set [8] was determined as 91%. For the same compound, the Activity in data set [2] is listed as 55%.

For `O=C(/C=C/C1CCN(Cc2ccc(Cl)cc2)CC1)NO`, the IC50 in [9] was 430 nM; in data set [10] it was 33 nM; in [11], 950 nM; in data set [12], 9000 nM. Besides, the Activity in [2] came to 84.6%.

Take `O=C(NO)c1ccc(CNCc2ccccc2)cc1`: the results for the 50% inhibitory concentration (IC50) in data set [9], in data set [10] and in data set [11] were 210 nM, 37 nM and 3500 nM, respectively. In addition, the inhibition in [1] was 19%; in data set [3], 49%. Besides, in data set [2], the Activity is recorded as 77.1%.

As to `O=C(/C=C/C1CCN(CCc2ccccc2)CC1)NO`, the IC50 in data set [9] came out at 4400 nM; in [10], 11 nM; in [12], 16000 nM. Moreover, the Activity in data set [2] is recorded as 54.4%.

With `O=C(NO)c1ccc(CNCc2cccs2)cc1`, the values for the IC50 in data set [9], in data set [10] and in data set [11] were 158 nM, 106 nM and 3200 nM, respectively. Also, the inhibition in data set [1] is 15%; in data set [3], 68%. Further, in data set [2], the Activity was found to be 71.6%.

As to `O=C(/C=C/C1CCN(Cc2ccccc2)CC1)NO`, the inhibition in [1] turned out to be 12%; in data set [3] it was 62%; in [4], 34%; in data set [6], 89%. Moreover, in data set [2], the Activity was 100.9%. The compound further yielded a half-maximal inhibitory concentration (IC50) in data set [10] of 530 nM.

For the compound `O=C(/C=C/C1CCN(Cc2cccc(Cl)c2)CC1)NO`, the inhibition stood at 24% in [1], 67% in data set [3], 40% in data set [4] and 83% in data set [6]. For the same compound, the Activity in data set [2] is 88.6%. This compound also gave a concentration for half-maximal inhibition (IC50) in data set [10] of 60 nM.

As to `O=C(/C=C/C1CCN(Cc2csc3ccccc23)CC1)NO`, the figures for the half-maximal inhibitory concentration (IC50) in [9], in data set [10] and in data set [11] were 1400 nM, 62 nM and 1300 nM, respectively. The inhibition was found to be 29% in data set [1] and 66% in [3]. The Activity in data set [2] came to 88.2%.

Consider `O=C(NO)c1ccc(CNCc2ccsc2)cc1`, for which the half-maximal inhibitory concentration (IC50) in [9] amounted to 177 nM; in data set [10], 24 nM; in data set [11], 1900 nM. Also, the inhibition in data set [1] stood at 16%; in data set [3], 50%. Also, the Activity in data set [2] stood at 81.5%.

As for `Cn1cc(CN2CCC(/C=C/C(=O)NO)CC2)c2ccccc21`, the IC50 came out at 2420 nM in data set [9], 58 nM in data set [10] and 920 nM in data set [11]. Also, the inhibition in data set [1] came to 12%; in data set [3], 67%. In addition, in [2], the Activity amounted to 68.2%. For the same compound, the result in data set [13] was Active. Besides, the fold change (FC) in [14] came out at 36.

Regarding `Cc1ccc(CN2CCC(/C=C/C(=O)NO)CC2)cc1`, the Activity in [2] is reported as 104.9%. The compound also yielded an inhibition in [7] of 23%.

In the case of `O=C(/C=C/C1CCN(Cc2cccc3ccccc23)CC1)NO`, the IC50 was found to be 3700 nM in [9], 20 nM in data set [10] and 3000 nM in [12]. Further, in [2], the Activity is reported as 51.6%. The result in data set [13] was Active. The fold change (FC) in data set [14] turned out to be 36.

As to `CN1CCN(Cc2ccc(C(=O)NO)cc2)CC1`, the results for the IC50 in [9] and in [10] were 280 nM and 43 nM, respectively. The inhibition in data set [1] was found to be 6%; in [3], 54%. The Activity in data set [2] is 86.4%.

Consider `CN1CCc2c(c3ccccc3n2Cc2ccc(C(=O)NO)cc2)C1` [TUBASTATIN A], for which it took 220 nM to reach half-maximal inhibition in data set [10] (IC50).

The term inhibition denotes how much of the control response was suppressed. One may read the IC50 as the midpoint of a concentration-inhibition curve.
